From ChEMBL document CHEMBL2346629, “Discovery and characterization of novel allosteric FAK inhibitors” (Eur J Med Chem, 2013)

How the values were obtained:
[1] = molecular target: Tyrosine-protein kinase Fyn (Homo sapiens, UniProt P06241); experiment: Inhibition of FYN (unknown origin) using [gamma-33P]ATP
In short: (§1)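 Radiometric kinase profiling service covering 288 kinases (261 wild-type, 27 mutant). Inhibition was read as incorporation from [γ-³³P]ATP.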

[2] = molecular target: Mitogen-activated protein kinase kinase kinase 9 (Homo sapiens, UniProt P80192); experiment: Inhibition of MLK1 (unknown origin) using [gamma-33P]ATP; in short: as §1
Sequence of Mitogen-activated protein kinase kinase kinase 9 (P80192 whole entry): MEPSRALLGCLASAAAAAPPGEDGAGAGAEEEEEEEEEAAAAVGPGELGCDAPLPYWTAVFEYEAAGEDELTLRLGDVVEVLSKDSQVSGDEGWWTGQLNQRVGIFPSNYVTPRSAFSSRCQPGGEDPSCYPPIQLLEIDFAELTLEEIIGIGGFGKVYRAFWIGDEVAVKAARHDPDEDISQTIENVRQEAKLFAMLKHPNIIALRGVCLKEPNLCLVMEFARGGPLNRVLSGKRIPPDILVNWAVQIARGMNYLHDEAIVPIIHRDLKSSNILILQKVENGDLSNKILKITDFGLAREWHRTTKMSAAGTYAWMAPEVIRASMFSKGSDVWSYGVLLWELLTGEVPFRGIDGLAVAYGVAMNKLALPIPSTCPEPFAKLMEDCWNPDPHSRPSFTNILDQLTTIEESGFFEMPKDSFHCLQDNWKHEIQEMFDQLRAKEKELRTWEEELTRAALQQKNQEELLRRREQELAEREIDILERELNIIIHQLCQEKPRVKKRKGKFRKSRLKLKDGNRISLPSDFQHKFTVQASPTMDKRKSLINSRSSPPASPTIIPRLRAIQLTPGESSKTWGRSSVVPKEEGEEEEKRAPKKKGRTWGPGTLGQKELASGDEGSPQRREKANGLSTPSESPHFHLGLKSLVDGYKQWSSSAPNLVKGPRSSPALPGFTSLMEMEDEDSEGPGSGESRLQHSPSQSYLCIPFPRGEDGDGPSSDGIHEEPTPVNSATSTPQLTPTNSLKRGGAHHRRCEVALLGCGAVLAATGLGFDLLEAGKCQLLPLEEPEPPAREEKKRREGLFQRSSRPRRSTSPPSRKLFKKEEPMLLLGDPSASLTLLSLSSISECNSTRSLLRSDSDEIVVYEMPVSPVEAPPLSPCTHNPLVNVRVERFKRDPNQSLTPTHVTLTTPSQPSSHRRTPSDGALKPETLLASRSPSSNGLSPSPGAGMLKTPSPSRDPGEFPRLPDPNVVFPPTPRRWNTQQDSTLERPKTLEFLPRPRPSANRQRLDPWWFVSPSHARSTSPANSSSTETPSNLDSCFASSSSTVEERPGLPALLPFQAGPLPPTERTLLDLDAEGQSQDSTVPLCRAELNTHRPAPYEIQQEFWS

[3] = molecular target: Myosin light chain kinase, smooth muscle (Homo sapiens, UniProt Q15746); experiment: Inhibition of MLCK (unknown origin) using [gamma-33P]ATP; in short: as §1
[4] = molecular target: Mitogen-activated protein kinase kinase kinase kinase 2 (Homo sapiens, UniProt Q12851); experiment: Inhibition of GCK (unknown origin) using [gamma-33P]ATP; in short: as §1
[5] = molecular target: Tyrosine-protein kinase Fgr (Homo sapiens, UniProt P09769); experiment: Inhibition of FGR (unknown origin) using [gamma-33P]ATP
In short: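 Reaction Biology HotSpot radiometric profiling panel of 288 kinases (261 wild-type, 27 mutant). Kinase activity was read out by incorporation of [γ-33P]ATP.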

[6] = molecular target: Tyrosine-protein kinase Yes (Homo sapiens, UniProt P07947); experiment: Inhibition of YES (unknown origin) using [gamma-33P]ATP; in short: as §1
[7] = molecular target: Serine/threonine-protein kinase Chk2 (Homo sapiens, UniProt O96017); experiment: Inhibition of CHK2 (unknown origin) using [gamma-33P]ATP
Sequence of Serine/threonine-protein kinase Chk2 (O96017 whole entry): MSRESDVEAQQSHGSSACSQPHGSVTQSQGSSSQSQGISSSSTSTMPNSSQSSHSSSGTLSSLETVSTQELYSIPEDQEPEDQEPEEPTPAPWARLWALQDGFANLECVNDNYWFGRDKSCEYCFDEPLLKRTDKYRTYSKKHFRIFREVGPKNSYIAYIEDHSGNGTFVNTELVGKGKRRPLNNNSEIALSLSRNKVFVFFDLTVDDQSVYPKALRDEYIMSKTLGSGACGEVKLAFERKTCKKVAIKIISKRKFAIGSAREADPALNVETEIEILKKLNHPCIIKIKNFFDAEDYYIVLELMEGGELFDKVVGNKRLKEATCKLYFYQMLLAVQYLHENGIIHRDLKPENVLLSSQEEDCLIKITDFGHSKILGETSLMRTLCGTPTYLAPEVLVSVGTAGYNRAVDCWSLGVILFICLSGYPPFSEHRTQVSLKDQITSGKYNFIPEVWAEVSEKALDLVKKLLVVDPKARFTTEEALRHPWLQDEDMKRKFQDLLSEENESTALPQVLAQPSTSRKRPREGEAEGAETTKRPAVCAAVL
In short: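 Radiometric profiling across 288 kinases (261 wild-type, 27 mutant), run as an outsourced service. Inhibition read out as [gamma-33P]ATP incorporation into substrate.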

[8] = molecular target: Mitogen-activated protein kinase kinase kinase kinase 4 (Homo sapiens, UniProt O95819); experiment: Inhibition of HGK (unknown origin) using [gamma-33P]ATP; in short: as §1
Sequence of Mitogen-activated protein kinase kinase kinase kinase 4 (O95819 whole entry): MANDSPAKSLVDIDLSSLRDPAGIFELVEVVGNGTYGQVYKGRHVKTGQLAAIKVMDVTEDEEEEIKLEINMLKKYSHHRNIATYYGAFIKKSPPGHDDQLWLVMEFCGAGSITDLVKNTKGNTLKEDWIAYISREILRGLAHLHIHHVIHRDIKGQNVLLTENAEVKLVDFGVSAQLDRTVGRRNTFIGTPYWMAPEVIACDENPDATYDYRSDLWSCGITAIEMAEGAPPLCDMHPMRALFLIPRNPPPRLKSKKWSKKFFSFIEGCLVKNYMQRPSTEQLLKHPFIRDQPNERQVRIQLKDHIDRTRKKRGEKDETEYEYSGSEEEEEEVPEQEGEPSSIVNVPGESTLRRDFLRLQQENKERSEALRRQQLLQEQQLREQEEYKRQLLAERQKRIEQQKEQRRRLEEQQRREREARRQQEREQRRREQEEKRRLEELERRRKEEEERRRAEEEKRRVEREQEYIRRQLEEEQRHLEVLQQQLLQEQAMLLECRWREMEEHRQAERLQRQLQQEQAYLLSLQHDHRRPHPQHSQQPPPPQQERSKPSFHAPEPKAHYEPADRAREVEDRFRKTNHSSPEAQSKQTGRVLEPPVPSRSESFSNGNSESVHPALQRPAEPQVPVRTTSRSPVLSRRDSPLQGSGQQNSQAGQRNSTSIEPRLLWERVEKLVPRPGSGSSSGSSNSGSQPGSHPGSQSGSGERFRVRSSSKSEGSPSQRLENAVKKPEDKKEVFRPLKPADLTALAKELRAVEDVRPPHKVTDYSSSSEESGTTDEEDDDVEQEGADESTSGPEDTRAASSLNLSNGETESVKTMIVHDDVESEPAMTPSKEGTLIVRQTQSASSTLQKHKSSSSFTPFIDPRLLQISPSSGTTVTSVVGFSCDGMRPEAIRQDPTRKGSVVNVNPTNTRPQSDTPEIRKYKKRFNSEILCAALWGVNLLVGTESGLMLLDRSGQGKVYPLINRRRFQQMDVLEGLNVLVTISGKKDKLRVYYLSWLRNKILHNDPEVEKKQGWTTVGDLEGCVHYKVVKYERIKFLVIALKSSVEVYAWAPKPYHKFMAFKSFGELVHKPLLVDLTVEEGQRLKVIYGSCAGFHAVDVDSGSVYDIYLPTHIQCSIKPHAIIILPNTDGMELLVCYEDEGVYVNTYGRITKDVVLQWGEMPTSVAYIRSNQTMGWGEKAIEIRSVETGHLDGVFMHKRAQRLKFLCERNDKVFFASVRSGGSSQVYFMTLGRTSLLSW

[9] = molecular target: Mast/stem cell growth factor receptor Kit (Homo sapiens, UniProt P10721, D816V); experiment: Inhibition of c-Kit D816V mutant (unknown origin) using [gamma-33P]ATP; in short: as §1
Sequence of Mast/stem cell growth factor receptor Kit (P10721 26-976 D816V limits assumed): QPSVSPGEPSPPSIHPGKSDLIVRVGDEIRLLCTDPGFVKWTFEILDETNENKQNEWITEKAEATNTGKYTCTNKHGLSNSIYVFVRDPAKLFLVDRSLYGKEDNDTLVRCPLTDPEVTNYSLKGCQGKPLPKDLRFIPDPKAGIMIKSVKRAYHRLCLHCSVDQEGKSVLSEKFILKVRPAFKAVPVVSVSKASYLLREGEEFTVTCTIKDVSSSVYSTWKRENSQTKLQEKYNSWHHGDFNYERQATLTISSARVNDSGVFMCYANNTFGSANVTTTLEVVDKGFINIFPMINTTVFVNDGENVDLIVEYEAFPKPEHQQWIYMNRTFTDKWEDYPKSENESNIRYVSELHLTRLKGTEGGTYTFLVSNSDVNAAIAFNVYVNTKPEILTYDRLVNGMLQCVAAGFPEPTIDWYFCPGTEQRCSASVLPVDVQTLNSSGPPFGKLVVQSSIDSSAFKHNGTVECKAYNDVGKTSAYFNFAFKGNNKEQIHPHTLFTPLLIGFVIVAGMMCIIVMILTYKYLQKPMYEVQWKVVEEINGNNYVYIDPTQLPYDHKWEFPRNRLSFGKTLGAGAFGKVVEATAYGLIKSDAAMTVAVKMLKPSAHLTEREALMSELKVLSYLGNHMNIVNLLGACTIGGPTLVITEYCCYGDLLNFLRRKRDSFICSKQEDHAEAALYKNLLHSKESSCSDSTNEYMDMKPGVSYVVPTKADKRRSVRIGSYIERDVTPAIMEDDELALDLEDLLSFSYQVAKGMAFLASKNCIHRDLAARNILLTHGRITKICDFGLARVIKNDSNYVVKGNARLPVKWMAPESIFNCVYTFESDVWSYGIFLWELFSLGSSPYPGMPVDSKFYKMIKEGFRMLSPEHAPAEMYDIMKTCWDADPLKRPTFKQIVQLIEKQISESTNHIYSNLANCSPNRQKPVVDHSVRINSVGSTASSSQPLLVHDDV

[10] = molecular target: T1, Protein-tyrosine kinase 2-beta (Homo sapiens, UniProt Q14289); experiment: Inhibition of human 6His-tagged unphosphorylated PYK2 (1 to 967) using Poly-(GT)-biotin as substrate by AlphaScreen assay in presence of [gamma-33P]ATP
Focal adhesion kinase 1 [11] = molecular target: T2, Focal adhesion kinase 1 (Homo sapiens, UniProt Q05397); experiment: Inhibition of human FLAG-tagged unphosphorylated full length FAK expressed in baculovirus expression system incubated for 5 mins prior to 0.5 uM ATP addition by AlphaScreen assay
T2 sequence (Q05397 whole entry): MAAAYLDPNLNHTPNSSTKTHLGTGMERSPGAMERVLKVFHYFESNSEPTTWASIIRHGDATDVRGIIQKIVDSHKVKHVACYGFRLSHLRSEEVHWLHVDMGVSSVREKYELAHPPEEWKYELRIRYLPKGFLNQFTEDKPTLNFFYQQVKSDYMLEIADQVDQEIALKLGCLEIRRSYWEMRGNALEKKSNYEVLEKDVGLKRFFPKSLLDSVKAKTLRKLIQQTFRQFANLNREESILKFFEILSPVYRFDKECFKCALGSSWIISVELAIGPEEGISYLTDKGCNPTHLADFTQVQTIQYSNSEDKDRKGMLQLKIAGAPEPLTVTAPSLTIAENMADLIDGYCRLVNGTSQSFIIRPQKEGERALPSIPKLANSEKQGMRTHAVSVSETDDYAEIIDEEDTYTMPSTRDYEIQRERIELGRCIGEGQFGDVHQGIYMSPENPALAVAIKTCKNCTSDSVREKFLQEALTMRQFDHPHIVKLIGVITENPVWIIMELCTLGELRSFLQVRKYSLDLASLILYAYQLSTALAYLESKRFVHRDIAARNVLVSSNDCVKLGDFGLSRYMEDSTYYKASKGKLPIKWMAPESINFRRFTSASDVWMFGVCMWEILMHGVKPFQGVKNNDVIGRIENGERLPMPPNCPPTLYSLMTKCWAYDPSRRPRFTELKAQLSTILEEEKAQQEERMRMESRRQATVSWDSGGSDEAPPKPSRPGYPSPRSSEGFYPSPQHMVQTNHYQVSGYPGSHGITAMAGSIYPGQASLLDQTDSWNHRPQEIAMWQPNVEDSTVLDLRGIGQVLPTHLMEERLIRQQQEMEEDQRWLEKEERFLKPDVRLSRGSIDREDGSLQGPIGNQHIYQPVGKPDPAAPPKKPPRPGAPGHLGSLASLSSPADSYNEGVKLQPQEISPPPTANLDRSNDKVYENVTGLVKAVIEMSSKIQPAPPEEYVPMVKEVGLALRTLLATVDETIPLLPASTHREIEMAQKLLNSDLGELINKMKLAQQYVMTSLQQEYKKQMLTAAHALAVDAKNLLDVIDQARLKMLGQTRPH

Focal adhesion kinase 1 [12] = molecular target: T2, Focal adhesion kinase 1
Focal adhesion kinase 1 [13] = molecular target: T2, Focal adhesion kinase 1; experiment: Inhibition of human FLAG-tagged unphosphorylated full length FAK expressed in baculovirus expression system incubated for 5 mins prior to 1000 uM of ATP addition by AlphaScreen assay
Focal adhesion kinase 1 [14] = molecular target: T2, Focal adhesion kinase 1; remark: listed apart in the source
Focal adhesion kinase 1 [15] = molecular target: T2, Focal adhesion kinase 1; experiment: Inhibition of human GST-tagged phosphorylated full length FAK incubated for 5 mins prior to 0.5 uM of ATP addition by HTRF analysis
Focal adhesion kinase 1 [16] = molecular target: T2, Focal adhesion kinase 1; experiment: Inhibition of human FLAG-tagged unphosphorylated full length FAK expressed in baculovirus expression system incubated for 60 mins prior to 0.5 uM of ATP addition by AlphaScreen assay
Focal adhesion kinase 1 [17] = molecular target: T2, Focal adhesion kinase 1; remark: listed apart in the source
Focal adhesion kinase 1 [18] = molecular target: T2, Focal adhesion kinase 1; experiment: Inhibition of human GST-tagged phosphorylated full length FAK incubated for 60 mins prior to 1000 uM of ATP addition by HTRF analysis
Focal adhesion kinase 1 [19] = molecular target: T2, Focal adhesion kinase 1; experiment: Inhibition of human GST-tagged phosphorylated full length FAK incubated for 60 mins prior to 0.5 uM of ATP addition by HTRF analysis
[20] = molecular target: T1, Protein-tyrosine kinase 2-beta; experiment: Inhibition of human GST-tagged phosphorylated full length PYK2 (1 to 967) using Poly-(GT)-biotin as substrate by HTRF analysis in presence of [gamma-33P]ATP
[21] = Inhibition of PDGFRa D824V mutant (unknown origin) using [gamma-33P]ATP; parameters: species or system Homo sapiens
Focal adhesion kinase 1 [22] = molecular target: T2, Focal adhesion kinase 1; remark: listed apart in the source
Focal adhesion kinase 1 [23] = molecular target: T2, Focal adhesion kinase 1; experiment: Inhibition of human FLAG-tagged unphosphorylated full length FAK expressed in baculovirus expression system incubated for 60 mins prior to 1000 uM of ATP addition by AlphaScreen assay
Focal adhesion kinase 1 [24] = molecular target: T2, Focal adhesion kinase 1; experiment: Inhibition of human GST-tagged phosphorylated full length FAK incubated for 5 mins prior to 1000 uM of ATP addition by HTRF analysis

Row | SMILES | IC50 [1] | IC50 [2] | IC50 [3] | IC50 [4] | IC50 [5] | IC50 [6] | IC50 [7] | IC50 [8] | IC50 [9] | other results
1 | CCc1ccc(-c2ccc3c(c2)-c2n[nH]cc2S(=O)(=O)N3C)cc1 | 2.8 µM | 0.37 µM | 4 µM | 3 µM | 1.9 µM | 1.8 µM | 3.4 µM | 1.6 µM | 2.8 µM | –
2 | CCc1ccc(-c2ccc3c(c2)-c2c(cnn2CC)S(=O)(=O)N3C)cc1 | > 10 µM | > 10 µM | > 10 µM | > 10 µM | > 10 µM | > 10 µM | > 10 µM | > 10 µM | > 10 µM | IC50 [10]: > 30 µM; IC50 (Focal adhesion kinase 1 [11]): > 10 µM; IC50 (Focal adhesion kinase 1 [12]): 1.6 µM; IC50 (Focal adhesion kinase 1 [13]): > 10 µM; IC50 (Focal adhesion kinase 1 [14]): 1.3 µM; IC50 (Focal adhesion kinase 1 [15]): > 30 µM; IC50 (Focal adhesion kinase 1 [16]): 3.2 µM; IC50 (Focal adhesion kinase 1 [17]): 1 µM; IC50 (Focal adhesion kinase 1 [18]): > 30 µM; IC50 (Focal adhesion kinase 1 [19]): > 30 µM; IC50 [20]: > 30 µM; IC50 [21]: > 10 µM; IC50 (Focal adhesion kinase 1 [22]): 3 µM; IC50 (Focal adhesion kinase 1 [23]): 3.2 µM; IC50 (Focal adhesion kinase 1 [24]): > 30 µM
